Test results: ChEMBL document CHEMBL4680181, “Identification of a 2,4-diaminopyrimidine scaffold targeting Trypanosoma brucei pteridine reductase 1 from the LIBRA compound library screening campaign” (Eur J Med Chem, 2020)
pIC50, pKi: −log10 of the molar value. Calls of active or inactive are those of the source. No cut-off for these calls is given here.

How the values were obtained:
[1] = Selectivity ratio Ki for inhibition of inhibition of Leishmania major PTR1 to Ki for inhibition of Trypanosoma brucei PTR1
How it was run: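 Ki values for LmPTR1 and TbPTR1, each calculated from the coupled-assay IC50 with the competitive model Ki = IC50/((S/Km)+1).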

[2] = Inhibition of Trypanosoma brucei PTR1 using H2B as substrate preincubated for 10 mins followed by NADPH addition and measured up to 50 mins relative to control; details: for pKi: read-out: Ki
How it was run: (§1)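 Purified recombinant LmPTR1 or TbPTR1 in a coupled enzyme assay. Nine-point dose response from 0.5 to 100 μM. IC50, pIC50 and Hill slope from a 4-parameter logistic fit. Ki derived by the competitive model Ki = IC50/((S/Km)+1).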

[3] = system: Trypanosoma brucei; test: Inhibition of Trypanosoma brucei PTR1 at 50 uM using H2B as substrate preincubated for 10 mins followed by NADPH addition and measured up to 50 mins relative to control; details: time min <=60
[4] = system: Trypanosoma brucei brucei; test: Antitrypanosomal activity against bloodstream form of trypanosoma brucei brucei 427 assessed as inhibition of parasitic growth at 0.1 uM after 72 hrs by resazurin staining based fluorescence assay relative to control; format: functional, organism-based
How it was run: (§2)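 T. brucei bloodstream forms in a modified resazurin-based growth assay. EC50 (concentration inhibiting growth by 50%) obtained by nonlinear regression. Combination wells contained 4 μM MTX (methotrexate); single-agent MTX was run at 4 μM. Single-concentration tests used 10, 1 or 0.1 μM of test compound.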

[5] = system: Trypanosoma brucei brucei; test: Antitrypanosomal activity against bloodstream form of trypanosoma brucei brucei 427 assessed as reduction in parasitic growth after 72 hrs by resazurin staining based fluorescence assay; format: functional, organism-based; details: for pIC50: Trypanosoma brucei, 427, 72 h, read-out: IC50; how it was run: as §2
[6] = biological target: T1, Pteridine reductase 1 (Leishmania major, UniProt Q01782); test: Inhibition of Leishmania major PTR1 using H2B as substrate preincubated for 10 mins followed by NADPH addition and measured up to 50 mins relative to control; how it was run: as §1
T1 sequence (Q01782 whole entry): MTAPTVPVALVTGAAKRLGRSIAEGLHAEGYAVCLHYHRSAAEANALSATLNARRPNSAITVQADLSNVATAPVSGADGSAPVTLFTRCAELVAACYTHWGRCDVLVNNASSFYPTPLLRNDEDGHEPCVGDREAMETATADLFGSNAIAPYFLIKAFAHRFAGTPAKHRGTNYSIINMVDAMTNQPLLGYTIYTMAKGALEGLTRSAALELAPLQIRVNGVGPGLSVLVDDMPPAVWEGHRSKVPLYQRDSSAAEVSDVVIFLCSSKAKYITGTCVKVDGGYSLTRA

[7] = system: Trypanosoma brucei brucei; test: Antitrypanosomal activity against bloodstream form of trypanosoma brucei brucei 427 assessed as inhibition of parasitic growth at 0.1 uM after 72 hrs in presence of MTX by resazurin staining based fluorescence assay relative to control; format: functional; details: read-out: GI; how it was run: as §2
[8] = system: Trypanosoma brucei brucei; test: Antitrypanosomal activity against bloodstream form of trypanosoma brucei brucei 427 assessed as potentiation index at 0.1 uM after 72 hrs in presence of MTX by resazurin staining based fluorescence assay; format: functional
How it was run: (§3)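 Synergy index taken as the activity of test compound plus 4 μM MTX, divided by the summed activities of test compound alone and 4 μM MTX alone. Resazurin-based assay on T. brucei bloodstream forms.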

[9] = biological target: hERG (KCNH2) (Homo sapiens, UniProt Q12809); test: Inhibition of human ERG at 10 uM by fluorescence polarization assay relative to control
How it was run: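 hERG inhibition measured by fluorescence polarization (Predictor hERG assay), with compound at 10 μM.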

[10] = system: Trypanosoma brucei brucei; test: Antitrypanosomal activity against bloodstream form of trypanosoma brucei brucei 427 assessed as potentiation index at 10 uM after 72 hrs in presence of MTX by resazurin staining based fluorescence assay; format: functional; how it was run: as §3
[11] = system: Trypanosoma brucei brucei; test: Antitrypanosomal activity against bloodstream form of trypanosoma brucei brucei 427 assessed as inhibition of parasitic growth at 10 uM after 72 hrs by resazurin staining based fluorescence assay relative to control; format: functional; how it was run: as §2
[12] = system: Trypanosoma brucei brucei; test: Antitrypanosomal activity against bloodstream form of trypanosoma brucei brucei 427 assessed as inhibition of parasitic growth at 10 uM after 72 hrs in presence of MTX by resazurin staining based fluorescence assay relative to control; format: functional; details: for inhibition of growth at 10 µM: read-out: GI; how it was run: as §2
[13] = biological target: CYP2D6 (Homo sapiens, UniProt P10635); test: Inhibition of CYP2D6 (unknown origin) at 10 uM by P450-Glo assay relative to control; format: ADME
How it was run: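 CYP2D6 inhibition measured in the P450-Glo luminescent platform, with compound at 10 μM.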

[14] = system: Trypanosoma brucei brucei; test: Antitrypanosomal activity against bloodstream form of trypanosoma brucei brucei 427 assessed as inhibition of parasitic growth at 4 uM after 72 hrs in presence of MTX by resazurin staining based fluorescence assay relative to control; format: functional; details: read-out: GI; how it was run: as §2
[15] = system: Trypanosoma brucei brucei; test: Antitrypanosomal activity against bloodstream form of trypanosoma brucei brucei 427 assessed as inhibition of parasitic growth at 1 uM after 72 hrs by resazurin staining based fluorescence assay relative to control; format: functional, organism-based; how it was run: as §2
[16] = system: Trypanosoma brucei brucei; test: Antitrypanosomal activity against bloodstream form of trypanosoma brucei brucei 427 assessed as potentiation index at 1 uM after 72 hrs in presence of MTX by resazurin staining based fluorescence assay; format: functional; how it was run: as §3
[17] = Cytotoxicity against human THP-1 cells assessed as reduction in cell viability by MTT assay; format: cell-based
[18] = system: Trypanosoma brucei brucei; test: Antitrypanosomal activity against bloodstream form of trypanosoma brucei brucei 427 assessed as inhibition of parasitic growth at 1 uM after 72 hrs in presence of MTX by resazurin staining based fluorescence assay relative to control; format: functional; details: read-out: GI; how it was run: as §2
[19] = Cytotoxicity against human A549 cells assessed as reduction in cell viability by Cell Titer-Glo assay; format: cell-based
How it was run: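 A549 cells from DSMZ, grown in DMEM with 10% v/v FCS, 100 μg/mL streptomycin and 100 U/mL penicillin G. Viability read by CellTiter-Glo luminescence of cellular ATP, which scales with cell number. GI50 reported.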

Chain of CYP2D6 (P10635 whole entry): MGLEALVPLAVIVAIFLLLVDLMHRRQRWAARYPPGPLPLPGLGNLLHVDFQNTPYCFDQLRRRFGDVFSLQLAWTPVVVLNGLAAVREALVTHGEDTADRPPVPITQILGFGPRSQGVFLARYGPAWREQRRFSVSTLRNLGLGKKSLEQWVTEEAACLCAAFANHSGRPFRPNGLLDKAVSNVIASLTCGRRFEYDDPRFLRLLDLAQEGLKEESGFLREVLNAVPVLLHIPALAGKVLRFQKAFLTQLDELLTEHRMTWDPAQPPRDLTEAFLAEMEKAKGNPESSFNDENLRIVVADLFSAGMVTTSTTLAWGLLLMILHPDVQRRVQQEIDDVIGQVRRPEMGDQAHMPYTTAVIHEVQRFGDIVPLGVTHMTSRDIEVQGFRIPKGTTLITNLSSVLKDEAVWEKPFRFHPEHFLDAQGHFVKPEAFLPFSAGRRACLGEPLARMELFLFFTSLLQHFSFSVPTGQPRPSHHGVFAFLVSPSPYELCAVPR
Chain of hERG (KCNH2) (Q12809 whole entry): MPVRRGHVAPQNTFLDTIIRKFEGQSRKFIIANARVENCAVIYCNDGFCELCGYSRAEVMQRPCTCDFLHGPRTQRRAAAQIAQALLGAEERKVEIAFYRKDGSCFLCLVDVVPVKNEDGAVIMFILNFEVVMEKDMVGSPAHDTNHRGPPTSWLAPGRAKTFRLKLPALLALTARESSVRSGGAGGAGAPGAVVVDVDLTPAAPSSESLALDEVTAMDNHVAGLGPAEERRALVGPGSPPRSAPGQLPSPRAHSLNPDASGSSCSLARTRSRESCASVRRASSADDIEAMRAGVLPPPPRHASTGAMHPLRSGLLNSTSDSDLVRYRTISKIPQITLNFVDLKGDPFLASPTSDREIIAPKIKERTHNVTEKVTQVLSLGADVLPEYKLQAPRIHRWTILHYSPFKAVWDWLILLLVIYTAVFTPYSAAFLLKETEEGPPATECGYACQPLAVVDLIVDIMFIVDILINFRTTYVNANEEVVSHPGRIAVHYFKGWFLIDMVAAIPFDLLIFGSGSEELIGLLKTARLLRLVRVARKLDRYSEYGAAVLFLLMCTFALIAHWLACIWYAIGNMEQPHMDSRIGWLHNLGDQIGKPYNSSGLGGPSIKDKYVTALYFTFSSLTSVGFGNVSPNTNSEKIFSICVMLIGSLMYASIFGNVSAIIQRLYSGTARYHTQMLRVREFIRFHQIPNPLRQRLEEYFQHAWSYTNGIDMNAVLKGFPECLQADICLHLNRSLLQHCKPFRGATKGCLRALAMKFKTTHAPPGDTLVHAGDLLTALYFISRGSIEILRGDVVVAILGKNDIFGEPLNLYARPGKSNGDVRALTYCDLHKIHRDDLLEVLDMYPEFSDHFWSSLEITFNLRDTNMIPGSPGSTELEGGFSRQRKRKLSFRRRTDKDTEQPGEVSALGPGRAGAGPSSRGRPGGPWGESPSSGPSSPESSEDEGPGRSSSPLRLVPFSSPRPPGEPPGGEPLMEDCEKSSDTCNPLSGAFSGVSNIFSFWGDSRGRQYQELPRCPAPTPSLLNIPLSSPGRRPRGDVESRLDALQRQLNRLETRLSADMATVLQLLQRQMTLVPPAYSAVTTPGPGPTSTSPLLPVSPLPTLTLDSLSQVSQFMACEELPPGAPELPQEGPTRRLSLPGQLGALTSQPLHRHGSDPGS

Row | pKi [2] | inhibition [3] | pIC50 [5] | pKi [6] | IC50 [5] | Compound | growth inhibition (GI) [4] | inhibition of growth at 0.1 µM [7] | Activity_index [8] | growth inhibition (GI) [11] | Activity_index [10] | inhibition of growth at 10 µM [12] | further results
1 | 5.66 | > 85% | 5.61 | < 4.00 |  | Cl.Fc1ccc(N(CCNCCCc2ccccc2)c2ccc(F)cc2)cc1 | inactive | 46% | 1.1 |  |  |  | Ratio Ki [1]: > 45; pIC50 [6]: < 4.00
2 | 5.57 | > 85% | 6.24 | 4.83 |  | O=C1CCCCCNCc2ccc(cc2)Cc2ccc(cc2)CNCCCCCC(=O)N(Cc2ccccc2)CCCCCCCCN1Cc1ccccc1 | inactive | 42% | 1.1 |  |  |  | 
3 |  |  |  | < 4.00 |  | Nc1nc(NCc2ccccc2)cc(NCc2ccccc2)n1 |  |  |  |  |  |  | inhibition at 10 µM [9]: > 50%; Ki [2]: Not Active
4 |  |  |  |  |  | 4-(4-Methoxybenzylamino)2,6-diaminopyrimidine |  |  |  | inactive |  |  | Activity index [10]: 2.2; growth inhibition (GI) [12]: 41%
5 | 5.77 | > 85% | 6.21 | < 4.00 |  | O=C1CCCCCNCc2ccc(cc2)CNCCCCCC(=O)N(Cc2ccccc2)CCCCCCCCN1Cc1ccccc1 | inactive | 43% | 1.4 |  |  |  | pIC50 [6]: < 4.00
6 | 6.10 |  |  | < 4.00 | Not Active | COc1ccc(COc2cc(N)nc(N)n2)cc1 |  |  |  | inactive | 2.2 | 42% | 
7 | 5.47 |  |  | < 4.00 | Not Active | Nc1cc(NCc2ccccc2)nc(N)n1 |  |  |  | inactive | 1.3 | 24% | inhibition at 10 µM [9]: > 50%; inhibition at 10 µM [13]: 30%
8 | 5.96 |  |  | < 4.00 | Not Active | Nc1cc(NCc2ccc(F)cc2)nc(N)n1 |  |  |  | inactive | 1.8 | 37% | inhibition at 10 µM [9]: > 50%; inhibition at 10 µM [13]: 30%
9 | 5.31 | > 85% |  | 4.92 | Not Active | Cn1cnc2c(N)nc(CCc3ccccc3)nc21 |  |  |  |  | 1.7 | 56% | 
10 |  |  |  |  |  | CN(Cc1cnc2nc(N)nc(N)c2n1)c1ccc(C(=O)N[C@@H](CCC(=O)O)C(=O)O)cc1 [METHOTREXATE] |  |  |  |  |  |  | inhibition of growth at 4 µM [14]: 19%
11 | 5.80 | > 85% |  | < 4.00 | Not Active | NCCCCCCN1CC[C@H]2COc3ccccc3[C@H]21 |  |  |  | inactive | 1.3 | 51% | Ratio Ki [1]: > 62.5; pIC50 [6]: < 4.00
12 | < 4.00 | > 85% |  | 5.24 |  | Oc1ccc(-c2ccc(-c3cc(O)cc(O)c3)c(-c3ccccc3)c2)cc1 |  |  |  |  |  |  | pIC50 [2]: < 4.00
13 | 5.80 | > 85% | 6.25 | 4.72 |  | O=C1CCCCCNCc2ccc(cc2)-c2ccc(cc2)CNCCCCCC(=O)N(Cc2ccccc2)CCCCCCCCN1Cc1ccccc1 | inactive | 41% | 1.2 |  |  |  | 
14 | 6.70 |  | 5.43 | 4.82 |  | Nc1cc(NCc2ccc(-c3ccccc3)cc2)nc(N)n1 |  |  |  |  |  |  | growth inhibition (GI) [15]: Active; inhibition of growth at 10 µM ([11]; read-out: GI): > 80%; Activity_index [16]: 2.3; CC50 [17]: < 25 µM; inhibition of growth at 1 µM [18]: 49%; GI50 [19]: 28.6 µM
15 | 6.70 | > 85% | 6.57 | 4.43 |  | COc1ccccc1CNCc1ccc(CNCCCCCCCCCCCCNCc2ccc(CNCc3ccccc3OC)cc2)cc1 | inactive | 46% | 1.1 |  |  |  | Ratio Ki [1]: 186
16 | 6.22 | > 85% |  | < 4.00 | Not Active | Nc1cc(OCc2ccccc2)nc(N)n1 |  |  |  | inactive | 1.9 | 36% | Ratio Ki [1]: > 167; inhibition at 10 µM [9]: < 30%; pIC50 [6]: < 4.00; CC50 [17]: > 60 µM; inhibition at 10 µM [13]: < 30%; GI50 [19]: > 60 µM
